Source: ChEMBL document CHEMBL3272331, “Diacridines, bifunctional intercalators. Chemistry and antitumor activity” (J Med Chem, 1978)

Key:
[1] = system: Mus musculus; experiment: Toxicity in mouse P388 cells allografted BDF/1 mouse consecutively administered on day 1 to day 9 post challenge measured on day 5; assay type: organism-based
[2] = system: P388; experiment: Antitumor activity against mouse P388 cells allografted in BDF/1 mouse assessed as increase in life span at optimal dose consecutively administered on day 1 to day 9 post challenge relative to control; assay type: functional
In short: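 P-388 tumour passaged as ascites in DBA/2 mice; 1×10^6 ascites cells given ip to BDF/1 mice on day 0. Drug given daily for 9 consecutive days from day 1 to groups of six mice at 20, 10, 5, 2.5, 1.25 and 0.625 mg/kg/day. Day of death recorded; % ILS calculated from treated vs control life spans; dose giving optimal % ILS reported.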

[3] = system: P388; experiment: Growth inhibition of mouse P388 cells by in vitro assay; assay type: functional, cell-based; details: read-out: I50
In short: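 P-388 murine leukemia cells kept in suspension culture were incubated with a range of diacridine concentrations. The concentration that reduced the rate of cell growth by 50% was taken as the I50.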

Compound | LD10 [1] [mg/kg/day] | ILS [2] [%] | IC50 [3] [nM]
COc1ccc2c(NCCCCCCCCNc3c4ccc(OC)cc4nc4cc([N+](=O)[O-])ccc34)c3ccc([N+](=O)[O-])cc3nc2c1 | > 20 | 21 | –
Brc1ccc2c(NCCCCCCCCNc3c4ccccc4nc4cc(Br)ccc34)c3ccccc3nc2c1 | > 20 | 9 | 210
Cl.Nc1ccc2c(NCCCCCCCCNc3c4ccccc4nc4cc(N)ccc34)c3ccccc3nc2c1 | > 20 | 58 | –
COc1ccc(C)c2c(NCCCCCCCCNc3c4ccccc4nc4c(OC)ccc(C)c34)c3ccccc3nc12.Cl | 12.5 | 20 | –
COc1ccc2c(NCCCCCCCCNc3c4ccc(OC)cc4nc4c(OC)cccc34)c3cccc(OC)c3nc2c1 | 13 | 66 | 420
c1ccc2c(NCCCCCCCNc3c4ccccc4nc4ccccc34)c3ccccc3nc2c1 | 12.5 | 67 | 320
CCCCOc1cccc2c(NCCNc3c4ccccc4nc4c(OCCCC)cccc34)c3ccccc3nc12 | 12.5 | 9 | –
COc1cccc2c(NCCCCCCCCNc3c4ccccc4nc4c(OC)cccc34)c3ccccc3nc12 | 13.5 | 89 | 290
CCc1cccc2c(NCCNc3c4ccccc4nc4c(CC)cccc34)c3ccccc3nc12 | 16 | 20 | –
O=[N+]([O-])c1ccc2c(NCCCCCCNc3c4ccccc4nc4cc([N+](=O)[O-])ccc34)c3ccccc3nc2c1 | > 20 | 37 | 480
CCc1cccc2c(NCCCCNc3c4ccccc4nc4c(CC)cccc34)c3ccccc3nc12 | 7.4 | 10 | –
CCc1cccc2c(NCCCCCCCCNc3c4ccccc4nc4c(CC)cccc34)c3ccccc3nc12 | 12 | 42 | 230
c1ccc2c(NCCCCCCCCCCNc3c4ccccc4nc4ncccc34)c3cccnc3nc2c1 | – | 22 | –
Cl.Nc1ccc2nc3ccccc3c(NCCCCCCCCNc3c4ccccc4nc4ccc(N)cc34)c2c1 | > 20 | 60 | –
Clc1ccc2c(NCCCCCCCCNc3c4ccccc4nc4cc(Cl)ccc34)c3ccccc3nc2c1 | > 20 | 29 | 230
COc1ccc2c(NCCCCCCCCNc3c4ccccc4nc4cc(OC)ccc34)c3ccccc3nc2c1 | 10.5 | 84 | –
COc1ccc2nc3cc(Cl)ccc3c(NCCCCCCCCNc3c4ccc(Cl)cc4nc4ccc(OC)cc34)c2c1 | > 20 | 9 | –
CSc1cccc2c(NCCCCCCCCNc3c4ccccc4nc4c(SC)cccc34)c3ccccc3nc12 | > 20 | 13 | 860
c1ccc2c(NCCNc3c4ccccc4nc4ccccc34)c3ccccc3nc2c1 | 4.3 | 7 | 1420
CCc1cccc2c(NCCCCCCNc3c4ccccc4nc4c(CC)cccc34)c3ccccc3nc12 | 16 | 43 | 230
CCCOc1ccc2c(NCCCCCCNc3c4ccccc4nc4cc(OCCC)ccc34)c3ccccc3nc2c1 | 6.8 | 37 | 320
COc1cccc2c(NCCCCCCNc3c4ccccc4nc4c(OC)cccc34)c3ccccc3nc12 | 12.5 | 62 | 190
c1ccc2c(NCCCCCCCCNc3c4ccccc4nc4ccccc34)c3ccccc3nc2c1 | 13.5 | 60 | 320
c1ccc2c(NCCCCCCCCCCCCNc3c4ccccc4nc4ncccc34)c3cccnc3nc2c1 | – | 10 | –
COc1ccc2c(NCCNc3c4ccccc4nc4cc(OC)ccc34)c3ccccc3nc2c1.Cl | 7.2 | 0 | –

Compound | LD10 [1] [mg/kg/day] | ILS [2] [%] | IC50 [3] [nM]
c1ccc2c(NCCCCNc3c4ccccc4nc4ccccc34)c3ccccc3nc2c1 | 11 | 13 | 2710
Cc1ccc2c(NCCCCCCCCNc3c4ccccc4nc4cc(C)ccc34)c3ccccc3nc2c1.Cl | 7.3 | 59 | –
COc1ccc2c(NCCCCNc3c4ccccc4nc4cc(OC)ccc34)c3ccccc3nc2c1.Cl | > 20 | 10 | –
c1ccc2c(NCCCCCNc3c4ccccc4nc4ccccc34)c3ccccc3nc2c1 | 12.5 | 36 | –
CCCOc1cccc2c(NCCCCNc3c4ccccc4nc4c(OCCC)cccc34)c3ccccc3nc12.Cl | 9.8 | 9 | –
CSc1ccc2c(NCCCCCCCCNc3c4ccccc4nc4cc(SC)ccc34)c3ccccc3nc2c1.Cl | 8 | 27 | 370
CCCCOc1cccc2c(NCCCCCCCCNc3c4ccccc4nc4c(OCCCC)cccc34)c3ccccc3nc12 | 7.6 | 7 | 190
Cl.Nc1ccc2c(NCCCCCCNc3c4ccccc4nc4cc(N)ccc34)c3ccccc3nc2c1 | > 20 | 47 | 210
COc1ccc2nc3ccccc3c(NCCCCCCNc3c4ccccc4nc4ccc(OC)cc34)c2c1 | 8.6 | 25 | 320
Cc1ccc2c(NCCCCCCCCNc3c4ccccc4nc4c(C)c(C)ccc34)c3ccccc3nc2c1C.Cl | 8 | 60 | –
COc1ccc2c(NCCCCCCCCNc3c4ccc(Cl)cc4nc4cc(OC)ccc34)c3ccc(Cl)cc3nc2c1.Cl | > 20 | 17 | –
c1ccc2c(NCCCCCCNc3c4ccccc4nc4ccccc34)c3ccccc3nc2c1 | 9 | 54 | 380
COc1cccc2c(NCCCCCCCCNc3c4ccc([N+](=O)[O-])cc4nc4c(OC)cccc34)c3ccc([N+](=O)[O-])cc3nc12.Cl | > 20 | 86 | –
O=[N+]([O-])c1ccc2c(NCCCCCCCCNc3c4ccccc4nc4cc([N+](=O)[O-])ccc34)c3ccccc3nc2c1 | > 20 | 45 | 330
COc1ccc2c(NCCCCCCCCCCNc3c4ccccc4nc4cc(OC)ccc34)c3ccccc3nc2c1.Cl | 8 | 55 | –
CCCOc1ccc2c(NCCCCCCCCNc3c4ccccc4nc4cc(OCCC)ccc34)c3ccccc3nc2c1 | 5.5 | 63 | 210
CCOc1cccc2c(NCCCCCCCCNc3c4ccccc4nc4c(OCC)cccc34)c3ccccc3nc12 | 13.5 | 76 | –
COc1ccc2nc3ccccc3c(NCCCCCCCCNc3c4ccccc4nc4ccc(OC)cc34)c2c1 | 6 | 30 | 190
COc1ccc2c(NCCCCCCCCNc3c4ccc(OC)cc4nc4ccc(Cl)cc34)c3cc(Cl)ccc3nc2c1 | 7 | 18 | 160
CCc1cccc2c(NCCCCCCCCCCNc3c4ccccc4nc4c(CC)cccc34)c3ccccc3nc12 | 13 | 33 | 150
CCCCOc1cccc2c(NCCCCCCNc3c4ccccc4nc4c(OCCCC)cccc34)c3ccccc3nc12 | 6.5 | 7 | 360
c1ccc2c(NCCCCCCCCCCCCNc3c4ccccc4nc4ccccc34)c3ccccc3nc2c1 | 6.5 | 10 | 320
c1ccc2c(NCCCCCCCCCCNc3c4ccccc4nc4ccccc34)c3ccccc3nc2c1 | 7 | 33 | 380
COc1ccc2c(NCCCCCCNc3c4ccccc4nc4cc(OC)ccc34)c3ccccc3nc2c1 | 9.5 | 71 | 240
